# The source made the active and inactive calls.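 How the source made its calls, unless noted: active means inhibition above 20% together with a positive visual image hit; inconclusive means visual image hit but inhibition not above 20%; inactive means no visual image hit.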
# Experiments:
# [1] = inhibitors of TNFa-induced NFkB p65 translocation, primary screen, imaging, HUVEC, MLSMR starter and 10KST1 sets (AID 438); conditions: HUVEC TNFa-induced p65 nuclear translocation; cell count: measured here: nuclei count (cytotoxicity indicator), at 2.08 µM; inhibition: at 2 µM, stronger effect = higher value, 0% TNFa-plus-vehicle, 100% no-TNFa wells;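 further: compound added about 3h40 before a 20 min TNFalpha stimulation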;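 on inhibition: signal is the nuclear over cytoplasmic p65 intensity ratio per well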
# [2] = inhibitors of mutant huntingtin aggregation, primary screen, imaging, exon1htt(103Q)mCFP cells, high-content imaging (AID 483;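 active means visual image review flags a hit and inhibition of aggregation exceeds 20%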;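 further: compound exposure lasted 3 days before fixation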;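 on nuclei count: percent of the per-plate median nuclei count of sample wells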); conditions: exon1htt(103Q)mCFP cell line, aggregate imaging, at 2 µM; inhibition of aggregation: stronger effect = higher value; nuclei count: measured here: cell count, toxicity
# [3] = inhibitors of E-selectin induction by TNFa, primary screen, imaging, HUVEC, immunofluorescence, MLSMR starter and 10KST1 sets (AID 487;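 active means visually confirmed hit in the image check and inhibition above 20%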;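 on inhibition: signal is fraction of cell area covered by stained E-selectin grains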;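 on nuclei count: 100% = median nuclei count of all wells on the same plate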); conditions: HUVEC TNFalpha-induced E-selectin immunofluorescence imaging, at 2 µM; inhibition: stronger effect = higher value; nuclei count: measured here: cell number, toxicity
# [4] = biological target: Voltage-gated potassium channel subunit beta-2 (Rattus norvegicus) (UniProt P62483); assay: KvBeta enzyme negative modulators, primary screen, biochemical, NADPH fluorescence (AID 622;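 active means fluorescence slope higher than the sample average by over 3 SD, cut at about -0.22 in these data, passing the limit was not always enough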;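 further: slope of raw intensity against log time taken from 70 to 1610 s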); conditions: recombinant KvBeta, 4-cyanobenzaldehyde reduction, at 10 µM, stronger effect = higher value
# [5] = biological target: Voltage-gated potassium channel subunit beta-2 (Rattus norvegicus) (UniProt P62483); assay: KvBeta positive modulators, primary screen, biochemical, NADPH fluorescence (AID 623;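 active means NADPH fluorescence slope more negative than the mean of all samples by about 3 SD, 99.7% confidence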;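 further: fluorescence intensity change per second fitted from 20 to 320 s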); conditions: Recombinant KvBeta, NADPH fluorescence decrease slope, 10 min; at 10 µM; stronger effect = lower value
# [6] = biological target: Muscarinic acetylcholine receptor M4 (Homo sapiens) (UniProt P08173); assay: compounds altering M4/GIRK thallium flux, either direction, primary screen, M4 allosteric agonist project, cell-based, HEK293 M4/GIRK, BTC-AM (AID 625;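 active means fluorescence slope after compound addition differing from the mean of all tested samples at 99.7% confidence, mostly higher but some lower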;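 further: thallium influx through GIRK channels coupled to M4 in HEK293 cells with BTC-AM dye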); conditions: at 10 µM, actives lie on both sides
# Method in brief: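 assay system = HEK293 cells with M4 receptor and GIRK channels | medium = pH 7.3 thallium assay buffer | doses = 10 µM final, single point | timing = cells overnight at 37 °C, BTC-AM loading 1 h, reads 2 min total | signal = BTC-AM fluorescence, 1 Hz kinetic reads | read-out = post-addition slope, 15–24 s, of baseline-normalized fluorescence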
# [7] = inhibitors of Sendai virus-induced IRF3 signaling, primary screen, TLR/RLR signaling modifier project, cell-based, Sendai virus stimulus, luciferase, 10K MLSCN set (AID 602276;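 active means inhibition at or above 50% at 10 µM; inactive means inhibition below 50%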;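 further: firefly luciferase from ISG56 promoter only with Renilla not read in this screen; 0% = Sendai virus plus DMSO and 100% = medium plus DMSO without virus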); conditions: HEK293 RL24 IRF3 luciferase reporter, at 10 µM, stronger effect = higher value
# [8] = inhibitors of poly I:C-induced TLR3 signaling, primary screen, cell-based, poly I:C stimulus, luciferase, 10K MLSCN set (AID 602277;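 active means inhibition of the reporter signal at or above 50%; inactive means inhibition below 50%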); conditions: HEK293-TLR3 RL24 IRF3 luciferase reporter, at 10 µM, stronger effect = higher value
# Sequence of Voltage-gated potassium channel subunit beta-2 (Rattus norvegicus) (P62483 whole entry, looked up): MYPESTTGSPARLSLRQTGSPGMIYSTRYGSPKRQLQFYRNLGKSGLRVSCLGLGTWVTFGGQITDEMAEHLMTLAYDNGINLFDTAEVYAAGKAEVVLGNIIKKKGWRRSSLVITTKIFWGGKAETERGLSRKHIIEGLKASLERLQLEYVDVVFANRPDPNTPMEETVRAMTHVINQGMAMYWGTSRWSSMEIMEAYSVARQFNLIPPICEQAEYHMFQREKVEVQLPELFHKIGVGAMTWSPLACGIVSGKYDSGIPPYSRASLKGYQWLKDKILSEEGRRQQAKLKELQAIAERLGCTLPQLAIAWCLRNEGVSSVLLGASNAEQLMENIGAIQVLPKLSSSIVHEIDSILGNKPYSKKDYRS
# Sequence of Muscarinic acetylcholine receptor M4 (Homo sapiens) (P08173 whole entry, looked up): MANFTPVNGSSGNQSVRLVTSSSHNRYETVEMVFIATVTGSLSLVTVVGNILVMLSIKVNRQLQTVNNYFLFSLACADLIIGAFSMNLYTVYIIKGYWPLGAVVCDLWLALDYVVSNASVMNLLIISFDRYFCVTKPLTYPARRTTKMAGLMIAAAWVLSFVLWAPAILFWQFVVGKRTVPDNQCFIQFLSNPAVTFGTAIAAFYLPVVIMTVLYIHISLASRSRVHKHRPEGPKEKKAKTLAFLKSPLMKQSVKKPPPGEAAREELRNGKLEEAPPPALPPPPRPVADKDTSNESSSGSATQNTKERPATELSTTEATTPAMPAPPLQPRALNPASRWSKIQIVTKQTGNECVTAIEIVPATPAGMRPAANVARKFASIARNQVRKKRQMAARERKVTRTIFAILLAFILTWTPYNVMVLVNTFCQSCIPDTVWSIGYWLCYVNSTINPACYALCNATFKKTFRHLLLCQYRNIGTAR
Compound,cell count [1],inhibition [1],inhibition of aggregation [2],nuclei count [2] [%],inhibition [3],nuclei count [3] [%],fluorescence slope [4],NADPH fluorescence slope [5],fluorescence slope [6],inhibition [7],inhibition [8]
N#Cc1c(NC(=O)CSc2nnnn2C2CCCC2)sc2c1CCCC2,527,-1.8% (inactive),-3.6% (inactive),114,36.6% (inactive),109,-0.392 (inactive),2.8e-05 (inactive),0.00642 (inactive),11% (inactive),26.3% (inactive)
Cc1cc(NC(=O)c2ccc(Cl)cc2)no1,206,0.8% (inactive),41.9% (active),92,-58.4% (inactive),83.6,-0.561 (inactive),1.1e-05 (inactive),0.00496 (inactive),-41.1% (inactive),-168% (inactive)
COC(=O)c1cnn2c(C(F)(F)F)cc(-c3ccco3)nc12,246,0.2% (inactive),38.2% (inactive),75.8,42.4% (inactive),72.5,-0.276 (inactive),-8.1e-06 (inactive),0.00336 (inactive),8.92% (inactive),9.22% (inactive)
COCCn1c(=NC(=O)CSC(C)=O)sc2cc(F)ccc21,426,-6.2% (inactive),33.6% (inactive),93.7,-22% (inactive),106,-0.379 (inactive),4.1e-05 (inactive),0.00556 (inactive),13.7% (inactive),22.7% (inactive)
CCOC(=O)c1sc(NC(=O)CNC(=O)Cn2cnc3sc(C)c(C)c3c2=O)nc1C,260,12.2% (inactive),-12.7% (inactive),112,-61.8% (inactive),109,-0.565 (inactive),-1.6e-06 (inactive),0.00606 (inactive),16.7% (inactive),24.7% (inactive)
CCOC(=O)C1CCCN(C(=O)c2cc(=O)c3ccccc3o2)C1 (stereo not drawn),376,-18.9% (inactive),-28.1% (inactive),114,-38.4% (inactive),98.7,-0.426 (inactive),2.6e-05 (inactive),0.00575 (inactive),14.5% (inactive),19.9% (inactive)
CCOC(=O)C1CCCN(C(=O)c2cc3c(C)nc4ccccc4c3o2)C1 (stereo not drawn),525,-14.7% (inactive),8.7% (inactive),100,-91.4% (inactive),119,-0.522 (inactive),0.000185 (inactive),0.00625 (inactive),14.5% (inactive),5.32% (inactive)
O=C1CCC(=O)N1OCCCOc1ccc(Br)cc1Cl,490,1% (inactive),9% (inactive),74.1,-76% (inactive),106,-0.456 (inactive),2e-05 (inactive),0.00805 (inactive),16.1% (inactive),18% (inactive)
Cc1nc2ccc(NC(=O)N3CCC(c4ccccc4)C3)cc2nc1C (stereo not drawn),551,4.3% (inactive),9.2% (inactive),106,20.7% (inactive),68.5,-0.0383 (inactive),9.4e-06 (inactive),0.00546 (inactive),-0.553% (inactive),-40.6% (inactive)
COCCN1C(=O)c2oc3c(C)cc(C)cc3c(=O)c2C1c1cccc(O)c1 (stereo not drawn),561,-25% (inactive),6.4% (inactive),95.1,-66% (inactive),120,-0.545 (inactive),-5.1e-05 (inactive),0.00558 (inactive),8.51% (inactive),-1.3% (inactive)
O=C(Nc1ccc(S(=O)(=O)NCCc2ccccc2)cc1)c1ccc(Br)o1,546,-1.3% (inactive),-22.6% (inactive),62.9,-10.4% (inactive),88.5,-0.499 (inactive),-5.2e-06 (inactive),0.00439 (inactive),-1.94% (inactive),-11.8% (inactive)
CCCCNC(=O)CN(C1CCCCC1)S(C)(=O)=O,422,1.2% (inactive),-3.6% (inactive),99.8,-22.8% (inactive),103,-0.551 (inactive),1.8e-07 (inactive),0.0049 (inactive),16.6% (inactive),14.9% (inactive)
O=C(C1CCN(S(=O)(=O)c2cccnc2)CC1)N1CCN(c2ccc(Cl)cc2)CC1,447,-1.6% (inactive),11.5% (inactive),109,-26.1% (inactive),100,-0.447 (inactive),3.3e-05 (inactive),0.00572 (inactive),7.3% (inactive),-25.5% (inactive)
C=Cn1c(C(=O)O)cc(CC)c1-c1ccccc1,642,-12.5% (inactive),-22.8% (inactive),107,-51.5% (inactive),112,-0.55 (inactive),-4.3e-05 (inactive),0.00458 (inactive),10.9% (inactive),9.07% (inactive)
NC(=O)c1sc2nc(N3CCCCC3)c3c(c2c1N)CCCC3,369,8.4% (inactive),-12.2% (inactive),118,26.5% (inactive),111,1.5e-14 (active),0 (inactive),0.00601 (inactive),1.9% (inactive),10.7% (inactive)
CCS(=O)(=O)N1CCC(C(=O)N2CCOCC2)CC1,647,-7.3% (inactive),-7% (inactive),95.7,27.5% (inactive),94.4,-0.574 (inactive),-2.5e-05 (inactive),0.00531 (inactive),12.1% (inactive),15.7% (inactive)
O=C(Nc1c(-c2ccccc2)nc2ccccn12)c1ccco1,466,-7.2% (inactive),8.4% (inactive),103,13.2% (inactive),109,-0.56 (inactive),4.7e-05 (inactive),0.00475 (inactive),-7.17% (inactive),-12.7% (inactive)
CCCCOc1cccc(NC(=O)CSc2nccn2C)c1,397,2.5% (inactive),0.8% (inactive),96.8,6.2% (inactive),108,-0.318 (inactive),-3.3e-05 (inactive),0.00562 (inactive),-4.33% (inactive),-42.2% (inactive)
CCC(C)N=C1SCC(C)(/C=N/O)S1 (stereo not drawn),367,-7.2% (inactive),16.5% (inactive),80.1,-31.5% (inactive),122,-0.55 (inactive),-6.5e-05 (inactive),0.00292 (inactive),9.86% (inactive),2.1% (inactive)
O=C(CSc1nnc(-c2ccccc2Cl)n1Cc1ccco1)Nc1ccc2c(c1)OCCO2,309,0.8% (inactive),3.4% (inactive),88.5,-75.1% (inactive),107,-0.391 (inactive),-9.8e-05 (inactive),0.00631 (inactive),8.89% (inactive),18.1% (inactive)
Cc1cc(C)c2c(n1)nn1c(N3CCN(c4ccccc4C)CC3)cc(C)nc21,420,-11.8% (inactive),-116% (inactive),81,-52.8% (inactive),110,-0.447 (inactive),1.5e-05 (inactive),0.00576 (inactive),-4.5% (inactive),-6.94% (inactive)
CCN(C(=O)Cc1c(C(=O)O)[nH]c2ccccc12)c1cc(OC)ccc1OC,439,-5.2% (inactive),-10% (inactive),120,-36% (inactive),143,-0.286 (inactive),-4e-05 (inactive),0.00689 (inactive),13.8% (inactive),24.5% (inactive)
COc1ccc(-c2cc(C(=O)NCc3ccc(Cl)cc3)no2)cc1OC,358,-2.5% (inactive),-5.6% (inactive),106,41% (inactive),106,-0.19 (inactive),-1.3e-05 (inactive),0.00727 (inactive),14.3% (inactive),-8.76% (inactive)
COc1ccc(CCNC(=O)COc2ccc(S(=O)(=O)N3CCOCC3)cc2)cc1,588,-17.6% (inactive),10.7% (inactive),88.7,11.7% (inactive),116,-0.32 (inactive),-4.1e-05 (inactive),0.00641 (inactive),12.7% (inactive),23% (inactive)
Cc1ccc(S(=O)(=O)NCCC(=O)OCn2nnc3ccccc3c2=O)cc1,603,-0.8% (inactive),5% (inactive),102,-272% (inactive),119,-0.454 (inactive),-4.9e-05 (inactive),0.00588 (inactive),15.2% (inactive),28% (inactive)
COC(=O)c1c(C)oc2ccc(NS(=O)(=O)c3cccs3)cc12,435,3.4% (inactive),1.4% (inactive),99.1,-85.7% (inactive),114,-0.534 (inactive),-8.8e-05 (inactive),0.0032 (inactive),20.8% (inactive),10.9% (inactive)
COc1ccc(/C=N/n2c(=O)[nH]c3c([nH]c4ccc(C)cc43)c2=O)cc1CN1CCOCC1,643,2.6% (inactive),16.8% (inactive),74.3,4.3% (inactive),98.4,-0.407 (inactive),-0.000488 (inactive),0.00369 (inactive),-0.771% (inactive),11.2% (inactive)
COc1cccc(N2CCN(CC(=O)NCc3cccs3)CC2)c1,702,-27.6% (inactive),20.4% (inactive),100,24.5% (inactive),99.5,-0.318 (inactive),-1.7e-05 (inactive),0.00733 (inactive),21.2% (inactive),-6.45% (inactive)

# Reference: PubChem BioAssay
